In the EternaBench riboswitch data:

Tested on: MS2 coat protein
Assay: apparent Kd, MS2 coat protein; higher = weaker binding; RNA-MaP array; FMN 200 µM where present
Summary of the method: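 Apparent Kd: the median of filtered binding-curve fits from single clusters. Designs were transcribed on Illumina sequencing-chip clusters by stalled E. coli RNA polymerase and titrated with SNAP-549-labelled MS2 coat protein from 0.7 or 1.5 nM, doubling to 3 µM, in 100 mM Tris-HCl pH 7.5, 80 mM KCl, 4 mM MgCl2, BSA, DTT, yeast tRNA and Tween-20. Each series ran without and then with constant ligand, and green signal was normalised to red-channel RNA signal and control-cluster median Fmax.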

[1] = designed as: OFF switch for flavin mononucleotide, no ligand
[2] = ligand present: flavin mononucleotide, designed as: OFF switch for flavin mononucleotide
[3] = designed as: ON switch for flavin mononucleotide, no ligand
[4] = ligand present: flavin mononucleotide, designed as: ON switch for flavin mononucleotide

Sequence	apparent Kd [1]	apparent Kd [2]	apparent Kd [3]	apparent Kd [4]
CAACUCGGAGGAUAUAGCUGUUCUAACAUGAGGAUCACCCAUGUGCAGUUCCUUGUUAGGCUAGAAGGCCGGUAUA	40.6 nM	99.1 nM	–	–
GUGACACAUGAGGAUCACCCAUGUGAGGAUAUGAUACUAUGUACUUCGGUACAUAGUAUCAGAAGGCACAGUGA	50.2 nM	119 nM	–	–
UCAGGCUUCGAGAAGGACAUGAGGAUCACCCAUGUUAAUUUGAAGCAGCCGUGAGGCUGCAUCAUGUAGGAUAUCGGAGUCUGC	6.17 nM	10.2 nM	–	–
CGUACUGAAGUAAGGAUAUUGUCUCGGAUACGAAACAAGAAGGUACAUGAGGAUCACCCAUGUUGACAGUACGA	16.6 nM	16.7 nM	–	–
ACAUGAGAUUUAGGAUAUAUAGUACCUACAUGUGACAUGAGGAUCACCCAUGUGGUAAGUAUGACAUAGAAGGAAAAGAUAUGU	–	–	66 nM	67 nM
UGAAAUAGAGGAUAUACAUGAGGAUCACCCAUGUGAUCCUCCGGAGUAGGCCGUUUAUGUAGAAGGCUGAUGAA	48.9 nM	48.3 nM	–	–
GGAUGACAAAGUCAUCCUUAACGAACAUGAGGAUCACCCAUGUAGGAUAUGCUUCUCAAAGAGAAGCAGAAGGACAUGUGCCUU	33.3 nM	256 nM	–	–
GCACGAGACUAAGGAUAUGGAGUAUCUACAUUAAACAUGAGGAUCACCCAUGUAGGGAGUAUGAUUCAGAAGGUAGAGACGUGC	–	–	157 nM	37.3 nM
UGUUGUAUUACAGGAUAUCUAUUGUUUUAAUUUAGAGAAGGGUAUUCACAUGAGGAUCACCCAUGUAUAUACGAGGAAGUUGUG	–	–	54 nM	61 nM
AAAAUGUGAGGAUAUUAGUUGUACGUCAAUAGACGUAUAAGUGAGAAGGCACAUGAGGAUCACCCAUGUUCCUG	20.6 nM	112 nM	–	–
GCGUCAGAAUUAAUUGUGACAGGCAGAAGGCCAUAUUUCAUGUCAGACAUGAGGAUCACCCAUGUGGAGGAUAUGCAGUUACAC	43.4 nM	98.7 nM	–	–
UAAGAGUGAGGAUAUACGUCGCUGGUCAGGAUGGACGCAUGACAUGAGGAUCACCCAUGUAGAAGGCACAAAAC	23.8 nM	43.7 nM	–	–
CUUCAGUCACAGGAUAUGCUCAUCUAAUGAUGAGCAGAAGGGUGAACAUGAGGAUCACCCAUGUUUACGGUGGU	621 nM	487 nM	–	–
GUUGUCUAUGUAGGAUAUGCGAGGCGAGCCUAAGCAGAAGGACAUGAGGAUCACCCAUGUAUUGCGGUCUGCGUUCAGAUCGCU	38.1 nM	141 nM	–	–
GAAUAGUUGAGAGGAUAUGUAUUAUUGUAGGAUACAGAAGGUUUUAACAUGAGGAUCACCCAUGUAGGACUAUAUAUGUGAAUA	–	–	15.2 nM	13.2 nM
UUAUUAUAUGUAGGAUAUGCAUAUUAUUAUUGUGCAGAAGGACAUGAGGAUCACCCAUGUAUACUAUUAUUAUAUAUUAUAUAU	10.8 nM	13.6 nM	–	–
UAAUAAAGUGUGAGGAUAUGCUGGUCCUUAGAUCAGCAGAAGGCACAUGAGGAUCACCCAUGUAAUAUAUAAAU	40 nM	281 nM	–	–
CUCUUGUAAGGAUAUGACUACAUAAAAAAAAAAAAAUGUAGUCAGAAGGUACAUGAGGAUCACCCAUGUACUAA	20.9 nM	22.1 nM	–	–
GAAUAUUGGAUAAACAUGAGGAUCACCCAUGUAACUAGACAUGAGGAUAUGGAUUCUAAUUGGAUCCAGAAGGUAUCAAUAUUC	–	–	199 nM	227 nM
GUAGCAUAAUCAGGAUAUUCAGCGAAUAGAUAGACAUGAGGAUCACCCAUGUGGCGAAAGCCUAGGGAGAAGGGAUAAUGCUAC	–	–	200 nM	35.8 nM
UCCAAAUCGUAGAAGGGUGACAUGAGGAUCACCCAUGUGCAGCAACCGUGAACGGCCAUGCUGCCACAGGAUAUACGAUGGAGU	–	–	14.1 nM	29.8 nM

Sequence	apparent Kd [1]	apparent Kd [2]	apparent Kd [3]	apparent Kd [4]
AGCAAGUAUACAUGAGGAUCACCCAUGUUUGAUAGGGUUUUCAGAAGGUACAAUUUGAGAUAGAGUAAGGAUAUGAAAUAUGCG	–	–	182 nM	56.3 nM
GUCAGCUCGUGAGGAUAUACAUCACUGCUUCGGCAGUGUAUUAAGAUAACAUGAGGAUCACCCAUGUAGAAGGCACGAGCUGAU	17 nM	28.5 nM	–	–
CAUAUGUGAGGAUAUGACAAUGGUAUCUUCGGAUACCAUUGUCAGAAGGCACAUGAGGAUCACCCAUGUGGAUC	222 nM	30.7 nM	–	–
CUCAUGAGAGGAUAUACAUGAGGAUCACCCAUGUUCUUAUCUCGUCGGGCUCCAUUACGUAGAAGGCUCAUUUG	29.4 nM	46.9 nM	–	–
ACAUGAUCAGGAUAUACAUGAGGAUCACCCAUGUUUAUCAAAAAAAGGCUUUCAUCAUGUAGAAGGGAUCUUGU	20.4 nM	65.7 nM	–	–
AGAUAACACCAGAAGGACAUGAGGAUCACCCAUGUAGGAUAUGGGCAUCACUCGAGAAAGAAACGACCAAAAGGACACGUGGUC	–	–	177 nM	13.4 nM
CAACUGAGCGUAAAUUACCUGAACAUGAGGAUCACCCAUGUGGAGGAUAUUGACUUAGCAAAACUCGAGAAGGCCACUGGGAUG	39 nM	18.2 nM	–	–
UGGUACUUCGGAGGAUAUCAUGUAGAUACAUGAGGAUCACCCAUGUCGUACGAGAGUACGGAGAUUGAGAAGGCCGAAGUACCU	–	–	31.2 nM	16 nM
CACAGGGAUUCAGGAUAUAUUAGCCGAGGCCGCGUAGAAGGGAAAUCCUGACAUGAGGAUCACCCAUGUCGACCCGCCUUCCAU	–	–	48.6 nM	48.5 nM
GGACGUCGCAUAAACAUGAGGAUCACCCAUGUAACUAGACAUGAGGAUAUGGAUCCUAAUUGGAUCCAGAAGGUAUGGACGUCC	–	–	298 nM	200 nM
CCGGCCGCCGUGAGGAUAUGCCCGCGCGCCCGCGGGCAGAAGGCACAUGAGGAUCACCCAUGUCCCGCGGCACC	13.8 nM	15.7 nM	–	–
AAAAAGUGAGGAUAUACAUGAGGAUCACCCAUGUUAAAAAAGGAAAAAAAAAAAAAAUGUAGAAGGCGCAAAAA	45.3 nM	44 nM	–	–
AAGAUGCGGAUAGGAUAUGGAGAGAAAGAAAGACCAGAAGGAUUGGUCAUAUAACAUGAGGAUCACCCAUGUAUAUGUUGUGAA	19.9 nM	16.6 nM	–	–
AACAUGGUACAGAAGGGCAAUUUAUUUAAUUAUUAUUUAGAACAGCAUUGCAGGAUAUGUUUAACAUGAGGAUCACCCAUGUAC	–	–	70.4 nM	13.8 nM
UGACUUAUAUAGAAGGGUAUGUGGGAAUUACAUGAGGAUCACCCAUGUUUUAUAGGAUAUGUAUAUAGUUUUUAAUCAAGUUUA	46.3 nM	37.7 nM	–	–
AAGCUGCGCCAGAAGGGACCGACAUGAGGAUCACCCAUGUCCACAAGAGUCAGGAUAUGGCGUGGAGGCUCGUUUAUGUCCAAG	–	–	13.1 nM	5.44 nM
GAAGUCUAUUGAGGAUAUCGUUAUCAAAGAUAAUGAGAAGGCAAACAAUCAUGAGGACAUGAGGAUCACCCAUGUUGUGACCAU	–	–	26.6 nM	13.6 nM
UAUAUAUAGUAAGGAUAUGUAUUCAUUUUAUAAACAGAAGGUACUGACAUGAGGAUCACCCAUGUUUUAGUGUGGGCAUGUAGA	81.5 nM	132 nM	–	–
GUCAUCGUAUGAGGAUAUGGCACCGAAACGGUGCCAGAAGGCAUGUCAAUAGACAUGAGGAUCACCCAUGUGUUAUCGAUGGCA	–	–	116 nM	13.2 nM
GAGCGGGAAACAUGAGGAUCACCCAUGUAAUAAAUCCUCAAGUAGGAUAUGCACACGAGAAGUGUGCAGAAGGGCUACCCGGUC	29.7 nM	46.2 nM	–	–
ACUUAUGAAGGAUAUACUGGCGACAUGCGCUCAACACGCGCACAUGAGGAUCACCCAUGUAGAAGGUCAAACAU	27.5 nM	45.5 nM	–	–
